Reference: PMC12393413 (bioRxiv, 2025)

Columns and labels:
MDA-MB-468 cells = assay: Western blot analysis of UPR / PERK-eIF2α-ATF4 pathway proteins; format: cell-based, human; details: for baseline phosphorylation of PERK and eIF2α, inhibitor alone: Western blot; for effect on DH20931-induced accumulation of ATF4 protein / effect on DH20931-induced phosphorylation of PERK and eIF2α: co-treatment with DH20931, Western blot
Outline: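 Treatment lasted 24 h at 0, 2.5, 5, 10 or 20 μM test compound. Western blots were developed with BCIP/NBT substrate. Bands were quantified by densitometry and normalized to a loading control such as β-actin.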

4T1-CERS2^+/+ cells = assay: Mitochondrial Ca2+ by Rhod-2 AM confocal microscopy; format: cell-based, mouse; details: 6 h
Outline: (§1)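 Cells were seeded on glass-bottom dishes and grown overnight to ~70% confluence, in triplicate. Exposure was 6 h to test compound (5 or 10 μM) or thapsigargin (1 or 2 μM) as ER Ca2+-depletion control. Cells were rinsed in HBSS and co-loaded 20 min at 37°C with 1 μM Mag-Fluo-4 AM (ER Ca2+) and 100 nM Rhod-2 AM (mitochondrial Ca2+).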

4T1-CERS2^−/− cells = assay: as above; format: cell-based, mouse; details: 6 h
Outline: as §1

SMILES | baseline phosphorylation of PERK and eIF2α, inhibitor alone (MDA-MB-468 cells) | effect on DH20931-induced accumulation of ATF4 protein (MDA-MB-468 cells) | effect on DH20931-induced phosphorylation of PERK and eIF2α (MDA-MB-468 cells) | mitochondrial Ca2+ levels (4T1-CERS2^+/+ cells) | mitochondrial Ca2+ increase in the absence of CerS2 (4T1-CERS2^−/− cells)
Cn1cc(-c2ccc3c(c2)CCN3C(=O)Cc2cccc(C(F)(F)F)c2)c2c(N)ncnc21 [GSK2606414] | decrease in the baseline phosphorylation levels of both PERK and eIF2α | attenuated the DH20931-induced accumulation of ATF4 protein | did not affect the DH20931-induced phosphorylation |  | 
Cc1ccc2cc(-c3c(C)ccc(C(=O)c4c(-c5ccccc5)n(C)n(-c5ccccc5)c4=O)c3N)ccc2n1 [AMG44] | decrease in the baseline phosphorylation levels of both PERK and eIF2α | attenuated the DH20931-induced accumulation of ATF4 protein | markedly diminished it |  | 
C/C=C(/C)C(=O)O[C@H]1C(C)=C2[C@H]([C@@H]1OC(=O)CCCCCCC)[C@@](C)(OC(C)=O)C[C@H](OC(=O)CCC)[C@@]1(O)[C@H]2OC(=O)[C@@]1(C)O [Tg, thapsigargin] |  |  |  | increase in mitochondrial Ca^2+ levels | completely abolished
